According to ChEMBL document CHEMBL4024775, “Quinazolinone-Based Anticancer Agents: Synthesis, Antiproliferative SAR, Antitubulin Activity, and Tubulin Co-crystal Structure” (J Med Chem, 2018):
Active and inactive are the calls of the source. The rule behind the calls is not given here.

How the values were obtained:
MDA-MB-231 [1] = assay: Antiproliferative activity against human MDA-MB-231 cells after 96 hrs by WST-1 cell proliferation assay; format: functional; details: MDA-MB-231, 96 h
How it was run: (§1)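 Cells kept in RPMI-1640 with 10% FBS, penicillin and streptomycin at 37 °C, 5% CO2. Seeded at 5000 cells/well and exposed to 10-9–10-4 M compound or vehicle for 96 h. Live cells were read by WST-1. Viability was taken as percent of mean control and used to derive GI50. Triplicate experiments, mean values.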

[2] = target: T1, Steryl-sulfatase (Homo sapiens) (UniProt P08842); assay: Inhibition of STS in human JEG3 cells at 100 uM using [6,7-3H]E1S as substrate after 3 hrs by liquid scintillation spectrometry; format: cell-based
T1 sequence (whole entry): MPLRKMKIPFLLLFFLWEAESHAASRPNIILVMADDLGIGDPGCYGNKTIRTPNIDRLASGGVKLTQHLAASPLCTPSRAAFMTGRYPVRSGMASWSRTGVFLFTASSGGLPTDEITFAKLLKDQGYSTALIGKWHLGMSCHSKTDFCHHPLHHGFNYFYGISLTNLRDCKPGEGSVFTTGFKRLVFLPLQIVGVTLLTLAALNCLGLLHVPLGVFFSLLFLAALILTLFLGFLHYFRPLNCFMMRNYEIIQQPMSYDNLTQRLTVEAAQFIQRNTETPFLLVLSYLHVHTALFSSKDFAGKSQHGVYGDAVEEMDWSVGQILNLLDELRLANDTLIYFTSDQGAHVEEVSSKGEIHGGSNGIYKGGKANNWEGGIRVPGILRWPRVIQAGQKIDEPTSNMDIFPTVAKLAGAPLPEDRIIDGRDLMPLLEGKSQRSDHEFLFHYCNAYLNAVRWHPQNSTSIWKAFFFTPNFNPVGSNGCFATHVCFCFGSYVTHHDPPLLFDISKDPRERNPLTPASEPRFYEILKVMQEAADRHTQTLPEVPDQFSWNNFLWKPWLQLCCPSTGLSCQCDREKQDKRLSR
How it was run: (§2)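 JEG-3 cells were lysed in RIPA buffer and protein measured by BCA. Lysate (50 µg protein) was incubated 3 h in PBS with [6,7-3H]E1S at 20 µM final (unlabeled E1S added), with or without inhibitor. [4-14C]E1 tracked procedural losses. E1 was separated by toluene partition and counted by scintillation. Activity taken as pmol E1/h/mg protein and expressed as percent inhibited.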

[3] = Inhibition of bovine brain tubulin polymerization preincubated for 15 mins followed by GTP addition measured after 20 mins by spectrophotometric analysis; design: species or system Bos taurus
How it was run: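 Bovine brain tubulin 1.0 mg/mL (10 µM) was preincubated without GTP with varied compound concentrations for 15 min at 30 °C, then chilled and given GTP (0.4 mM final). After a 0 °C baseline, turbidity rise was followed for 20 min after a jump to 30 °C. IC50 is the concentration that halves the turbidity increase.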

DU-145 = assay: Antiproliferative activity against human DU145 cells after 96 hrs by WST-1 cell proliferation assay; format: functional; details: DU-145, 96 h; how it was run: as §1
MDA-MB-231 [4] = assay: Antiproliferative activity against human MDA-MB-231 cells after 48 hrs by MTT assay; format: functional; details: MDA-MB-231, 48 h
[5] = target: T1, Steryl-sulfatase (Homo sapiens); assay: Inhibition of STS in human JEG3 cells at 10 uM using [6,7-3H]E1S as substrate after 3 hrs by liquid scintillation spectrometry; format: cell-based; how it was run: as §2
Bos taurus = species: Bos taurus; assay: Inhibition of [3H]colchicine binding to bovine brain tubulin at 5 uM after 10 mins by DEAE-cellulose filter method relative to control
How it was run: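 Bovine brain tubulin 0.1 mg/mL (1.0 µM) with 5.0 µM [3H]colchicine and inhibitor at 5.0 µM, incubated 10 min at 37 °C. CA-4 served as comparator.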

RPMI-8226 [6] = assay: Antitumor activity against human RPMI8226 cell lines xenografted in NCr-nude mouse assessed as tumor growth inhibition at 20 mg/kg, po for 28 days measured on day 53; format: functional; details: RPMI-8226, po, read-out: TGI
How it was run: (§3)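 Female NCr-nude mice, 4-6 weeks old. 6 x 10^6 tumor cells mixed with an equal volume of Matrigel were implanted subcutaneously in the left flank. At about 100 mm3, mice were randomized into 3 groups of 6. Oral vehicle or compound given for 28 days. Tumor weight estimated as (w2 x l)/2 and read at day 53, 18 days after dosing ended.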

RPMI-8226 [7] = assay: Antitumor activity against human RPMI8226 cell lines xenografted in NCr-nude mouse assessed as tumor growth inhibition at 40 mg/kg, po for 28 days measured on day 53; format: functional; details: RPMI-8226, po, read-out: TGI; how it was run: as §3

| Structure (SMILES) | GI50 (MDA-MB-231 [1]) | inhibition [2] | GI50 (DU-145) | also measured |
| --- | --- | --- | --- | --- |
| COc1cc2c(cc1OS(N)(=O)=O)NC(=O)N(Cc1cc(OC)c(OC)c(OC)c1)C2 | 0.1 µM | inactive | 0.1 µM | IC50 [3]: 5.6 µM |
| COc1ccc(/C=C\c2cc(OC)c(OC)c(OC)c2)cc1O [COMBRETASTATIN A4] | – | – | – | GI50 (MDA-MB-231 [4]): 0.045 µM |
| COc1cc2c(cc1OS(N)(=O)=O)NC(=O)N(Cc1cccc(OC)c1OC)C2 | 0.4 µM | inactive | 0.8 µM | IC50 [3]: 8.6 µM |
| COc1cc2c(cc1O)NC(=O)N(Cc1cc(OC)c(OC)c(OC)c1)C2 | 9.3 µM | – | 8.4 µM | – |
| COc1cc2c(cc1OS(N)(=O)=O)NC(=O)N(Cc1ccccc1C)C2 | 7.4 µM | 20 to 25% | 60 µM | – |
| CCc1cc2c(cc1OS(N)(=O)=O)CCN(Cc1cc(Br)c(OC)c(OC)c1)C2 | – | Active | – | – |
| COc1cc2c(cc1OS(N)(=O)=O)NC(=O)N(Cc1cccc(Cl)c1)C2 | 2.2 µM | 70 to 80% | 3.2 µM | inhibition [5]: Active |
| COc1cc2c(cc1O)CCN(Cc1cc(Br)c(OC)c(OC)c1)C2 | – | Active | – | – |
| COc1ccc(OC)c(CN2Cc3cc(OC)c(OS(N)(=O)=O)cc3NC2=O)c1 | 0.05 µM | inactive | 0.05 µM | inhibition (Bos taurus): 61%; IC50 [3]: 2.5 µM |
| COc1cc2c(cc1OS(N)(=O)=O)NC(=O)N(Cc1ccccc1Cl)C2 | 0.2 µM | 70 to 80% | 0.5 µM | inhibition (Bos taurus): 43%; IC50 [3]: 5 µM; inhibition [5]: Active |
| COc1cc2c(cc1OS(N)(=O)=O)NC(=O)N(Cc1ccccc1)C2 | > 100 µM | inactive | > 100 µM | – |
| COc1ccc(CN2Cc3cc(OC)c(OS(N)(=O)=O)cc3NC2=O)cc1 | > 100 µM | inactive | > 100 µM | – |
| COc1cc2c(cc1O)NC(=O)N(Cc1ccccc1F)C2 | > 100 µM | – | > 100 µM | – |
| COc1cc2c(cc1OS(N)(=O)=O)CCN(Cc1cc(Br)c(OC)c(OC)c1)C2 | – | 45% | – | – |
| COc1cc(CN2CCc3cc(OS(N)(=O)=O)ccc3C2)cc(OC)c1OC | – | Active | – | – |
| COc1cc(CN2CCc3cc(O)ccc3C2)cc(OC)c1OC | – | Active | – | – |
| COc1ccccc1CN1Cc2cc(OC)c(OS(N)(=O)=O)cc2NC1=O | 0.2 µM | 70 to 80% | 0.3 µM | inhibition (Bos taurus): 55%; inhibition in vivo at 20 mg/kg (RPMI-8226 [6]): 27%; inhibition in vivo at 40 mg/kg (RPMI-8226 [7]): 31%; IC50 [3]: 2.5 µM; inhibition [5]: Active |
| COc1cc2c(cc1OS(N)(=O)=O)NC(=O)N(Cc1ccccc1F)C2 | 4.5 µM | 20 to 25% | 4.8 µM | – |
| CCc1cc2c(cc1OS(N)(=O)=O)CCN(Cc1cc(OC)c(OC)c(OC)c1)C2 | – | Active | – | – |

Now from value to molecule, other results behind:

| GI50 (MDA-MB-231 [1]) | inhibition [2] | GI50 (DU-145) | Structure (SMILES) | also measured |
| --- | --- | --- | --- | --- |
| > 100 µM | – | 81 µM | COc1cc2c(cc1O)NC(=O)N(Cc1cccc(Cl)c1)C2 | – |
| 5.7 µM | – | 2.2 µM | COc1cc2c(cc1O)NC(=O)N(Cc1ccccc1OC)C2 | – |
| > 100 µM | – | > 100 µM | COc1cccc(CN2Cc3cc(OC)c(O)cc3NC2=O)c1 | – |
| > 100 µM | – | > 100 µM | COc1ccc(CN2Cc3cc(OC)c(O)cc3NC2=O)cc1 | – |
| 8.3 µM | – | 8.5 µM | COc1cc2c(cc1O)NC(=O)N(Cc1cccc(OC)c1OC)C2 | – |
| 34 µM | – | 33 µM | COc1cccc(CN2Cc3cc(OC)c(OS(N)(=O)=O)cc3NC2=O)c1 | – |
| 2.3 µM | inactive | 1.5 µM | COc1ccc(OC)c(CN2Cc3cc(OC)c(O)cc3NC2=O)c1 | – |
| > 100 µM | – | > 100 µM | COc1cc2c(cc1O)NC(=O)N(Cc1ccccc1)C2 | – |
| > 100 µM | – | > 100 µM | COc1cc2c(cc1O)NC(=O)N(Cc1ccccc1C)C2 | – |
| 5 µM | – | 5.6 µM | COc1cc2c(cc1O)NC(=O)N(Cc1ccccc1Cl)C2 | – |
